Shown are actives, neighbours in structure and some others; about 2.7% of the full set was active somewhere.
bovine MsrA act – bovine MsrA enzyme activators, primary screen, biochemical, absorbance, HTS; Methionine sulfoxide reductase A (Bos taurus); activation, % at 10.6 µM; hit rate 0.3% among 360,000; purified bovine MsrA, absorbance read-out; in the data active means activation above about 7.5%;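 further: 0% = vehicle and 100% = reference activator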
sPLA2-III inh – human group III sPLA2 inhibitors, primary screen, biochemical, QFRET, BODIPY PC-A2 liposome substrate; Group 3 secretory phospholipase A2 (Homo sapiens), Q9NZ20; QFRET BODIPY PC-A2 liposome hydrolysis, fluorescence; hit rate 0.56% among 370,000; inhibition, % at 12.2 µM; AID 743126, 2013;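 active means inhibition above mean plus 3 SD of compounds lying within the high and low control bounds, cut at about 19% in these data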;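 further: 0% = median of test compound wells and 100% = no enzyme DMSO wells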
ASAP1 GAP inh – inhibitors of human ASAP1 ArfGAP activity, primary screen, biochemical, fluorescence polarization. Arf-GAP with SH3 domain, ANK repeat and PH domain-containing protein 1 (Homo sapiens), …. inhibition, % at 16.5 µM. AID 624377, 2012. hit rate 0.19% among 360,000. ASAP1-stimulated ARF1 GTP hydrolysis, GDP FP detection; in the data active means inhibition above about 25%;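 further: 0% = vehicle with enzyme and substrate and 100% = no enzyme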
MsrA inhibitor – bovine MsrA enzyme inhibitors, primary screen, biochemical, absorbance, HTS | Methionine sulfoxide reductase A (Bos taurus) | AID 651718, 2012 | purified bovine MsrA, absorbance read-out | hit rate 0.75% among 360,000 | inhibition, % at 15.5 µM;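 further: 0% = vehicle wells with enzyme and 100% = reference inhibitor wells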
ARFGAP1 inhibitor – inhibitors of rat ARFGAP1 GAP activity, primary screen, biochemical, fluorescence polarization, GDP tracer; ADP-ribosylation factor GTPase-activating protein 1 (Rattus norvegicus), Q62848; Arfgap1-stimulated ARF1 GTP hydrolysis, GDP FP detection; inhibition, % at 16.5 µM; hit rate 0.26% among 360,000;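 active means inhibition above a per-plate limit, mean inhibition of low control wells plus 3 SD, cut at about 25% in these data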;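 further: 0% = DMSO wells with enzyme and 100% = wells lacking Arfgap1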
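Replicates: Single well per compound | Assay system: Truncated rat Arfgap1 GAP domain | Control set: No-Arfgap1 wells (100%) versus DMSO full-reaction wells (0%) | Times: Enzyme reaction 120 min at 25 °C after 20 min preincubation | Reagent: Human ARF1(Δ1-17)-GTP substrate | Measured by: Tracer-displacement fluorescence polarization with EDTA stop, 620/688 nm | Measure: Percent inhibition of Arfgap1-stimulated GTP hydrolysis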
Rev-erbA mod – modulators of Rev-erb alpha DNA binding, primary screen, biochemical, FITC-DNA, fluorescence polarization, uHTS. Rev-erbα–FITC-DNA binding, 90 min. activity, % at 10 µM. hit rate 0.79% among 370,000;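 active means activity above about 14%, limit read from the data; passing the limit was not always enough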;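 further: 0% = DMSO wells with 35 nM protein and 100% = DMSO wells with 750 nM protein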
Target sequence (P20393 whole entry, looked up): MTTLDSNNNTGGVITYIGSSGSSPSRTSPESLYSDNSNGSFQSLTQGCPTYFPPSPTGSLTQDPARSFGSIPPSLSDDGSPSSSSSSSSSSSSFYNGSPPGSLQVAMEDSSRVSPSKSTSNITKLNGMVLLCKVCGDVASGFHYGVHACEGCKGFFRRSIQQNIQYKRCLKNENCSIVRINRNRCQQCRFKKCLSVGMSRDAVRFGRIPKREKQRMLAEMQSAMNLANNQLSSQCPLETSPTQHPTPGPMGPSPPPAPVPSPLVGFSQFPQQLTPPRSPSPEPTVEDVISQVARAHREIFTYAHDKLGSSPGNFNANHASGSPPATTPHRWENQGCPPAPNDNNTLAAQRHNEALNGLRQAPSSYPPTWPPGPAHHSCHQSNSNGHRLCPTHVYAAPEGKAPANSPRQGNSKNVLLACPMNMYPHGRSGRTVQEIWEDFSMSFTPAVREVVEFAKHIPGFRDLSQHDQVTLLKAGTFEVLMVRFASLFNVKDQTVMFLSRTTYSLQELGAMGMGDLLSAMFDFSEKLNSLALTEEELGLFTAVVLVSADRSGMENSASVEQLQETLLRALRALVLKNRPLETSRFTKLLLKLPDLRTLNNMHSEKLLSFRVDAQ
MsrA conf – bovine MsrA inhibitors, retest, confirmation, biochemical, absorbance, HTS; hit rate 41% among 2,300; inhibition, % at 15.5 µM; purified bovine MsrA, absorbance read-out; shares compounds with MsrA inhibitor; AID 651822, 2012;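 further: coupled to thioredoxin reductase with NADPH and selenocystamine and DMSO as substrate; 0% = vehicle only and 100% = full effect of reference inhibitor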
Active calls of the source: *; . = no result given. Unless noted, no stated cut-off is given here; in the data, active means inhibition above about 4.5%; inactive means the rest.

SMILES	bovine MsrA act	sPLA2-III inh	ASAP1 GAP inh	MsrA inhibitor	ARFGAP1 inhibitor	Rev-erbA mod	MsrA conf
O=C(CC(=O)c1cccs1)c1ccncc1	-3	1	-3	2	-7	-8	.
Cc1[nH]c2ccccc2c1C(=O)C(=O)NCCCn1ccnc1	-8	4	-5	4.9*	-2	2	1
COc1ccc2[nH]c3c(=O)n(Cc4ccc(C(=O)N5CCC(C(N)=O)CC5)cc4)c(=S)[nH]c3c2c1	-2	4	6	1	1	2	.
O=C(NCc1cccnc1)c1cc(C2CCCN(C(=O)c3ccccn3)C2)on1 (centres undefined)	-5	16	5	48*	21	-7	0
CCCCNC(=O)NCCCN1CCN(c2ccc(F)cc2)CC1	.	4	.	.	.	2	.
Cc1cc(C)nc(Nc2nc(C(N)Cc3ccccc3)cs2)n1 (centres undefined)	-3	0	-10	0	-5	-6	.
O=[N+]([O-])c1cc(/C=N/n2c(-c3cccnc3)n[nH]c2=S)ccc1Cl	-1	16	7	12*	2	-2	6.8*
Cc1cc(NC(=O)c2cc(-c3ccccn3)nc3ccccc23)no1	-2	0	12	2	-2	0	.
O=C(CN1CCc2onc(-c3cccc(-n4cc(CO)nn4)c3)c2C1=O)N1CCOCC1	.	1	.	.	.	10	.
COCCN(C(=O)CSc1nnc(-c2ccc(C)c(C)c2)o1)c1c(N)n(CC(C)C)c(=O)[nH]c1=O	-2	10	2	1	-20	5	.
CCN1C(=O)/C(=C\N(C)C)NC1=S	-7	5	-9	5.0*	-5	-7	3
COc1ccc(N2CCCN(CC(=O)Nc3ccc(Cl)cc3)CC2)cc1	.	14	.	.	.	-4	.
COc1ccc(CN[C@@H]2CC[C@@]34CCCN3C(=O)CCC[C@H]4C2)cc1OC	.	1	.	.	.	-5	.
CCN(C)c1nc(C)nc2c1nnn2Cc1ccccc1	.	1	.	.	.	3	.
CN(C)/C=N/c1nc2ncc(-c3ccc(Cl)cc3)c(/N=C/N(C)C)n2n1	-8	6	4	5.2*	0	-3	3
COc1cccc(Nc2nc3ccccc3n3nnnc23)c1	-2	-6	5	8.8*	5	-2	7.9*
N=c1c2c(ccn1CCCCc1ccccc1)Oc1ccc3ccccc3c1C2c1ccccc1 (centres undefined)	.	-1	.	.	.	-3	.
O=C(N/N=C/c1ccc(N2CCOCC2)cc1)c1ccccc1NS(=O)(=O)c1cccs1	-7	-6	10	8.0*	9	-2	7.0*
O=C(c1ccccc1)n1ccc2ccc(-c3ccc4ccn(Cc5ccccc5)c4c3)cc21	.	-2	.	.	.	12	.
Cc1oc2c(c1C(=O)N1CCC(C)CC1)C(=O)c1ccccc1C2=O	.	-7	5	13*	11	8	6.0*
CC(=O)c1ccc(N2CCN(C(=O)c3ccc4c(c3)OCO4)CC2)cc1	-8	-1	8	4.8*	14	4	4
CS(=O)(=O)N1CCN(c2ccc([N+](=O)[O-])c(NCc3cccnc3)c2)CC1	-8	2	-3	5.6*	12	4	4
Cc1cc(C)nc(N2CCC(C(=O)N(C)CCc3ccccc3)CC2)n1	.	12	.	.	.	-6	.
O=C(Nc1nnc(-c2ccccc2)s1)c1ccccc1F	-9	-5	-3	0	-4	-3	.
CCOC(=O)C1=Nc2ccccc2C1=[N+]=[N-]	-6	2	-9	5.7*	3	-2	3
SMILES	bovine MsrA act	sPLA2-III inh	ASAP1 GAP inh	MsrA inhibitor	ARFGAP1 inhibitor	Rev-erbA mod	MsrA conf
CCNC(=S)N/N=C/c1cccs1	-4	12	16	5.5*	7	3	3
COc1ccc(-c2nsc3c(N4CCCCC4C)ncnc23)cc1 (centres undefined)	-2	-3	0	-1	10	5	.
CCOC(=O)c1sc2ncn(CC(=O)NCC3CCCO3)c(=O)c2c1C (centres undefined)	-2	-4	8	0	9	-1	.
O=[N+]([O-])c1ccc(N2CCCC2)cc1NC(c1ccccc1)c1ccccc1	-3	8	4	0	3	2	.
Cc1c(OCc2ccc(C(=O)O)o2)ccc2c3c(c(=O)oc12)CCC3	-3	-9	-7	4.8*	5	-6	0
Cc1ccc(/C=N/NC(=O)c2cccc([N+](=O)[O-])c2)o1	-3	1	-9	5.2*	-2	-2	4.9*
CC(=O)c1ccc(NC(=O)c2cccc(S(=O)(=O)N3CCN(C)CC3)c2)cc1	-2	-6	11	1	-2	0	.
Cc1ccc(/C=N\NC(=O)/C(=C\Nc2nccc(C)n2)NC(=O)c2ccccc2)cc1	-3	0	-2	5.9*	-10	5	6.0*
Cc1ccc(/C=N/n2c(C3CCCCC3)n[nH]c2=S)cc1	0	9	-8	7.8*	0	0	4
CCCNC(=O)Cn1nc(C)n2c(cc3cc(F)ccc32)c1=O	-2	-1	-2	1	-16	1	.
CC1(CC(=O)N/N=C/c2ccc(-c3ccc(Cl)cc3)o2)OCCO1	-10	7	-12	7.7*	-2	-1	4.8*
COc1ccc(N2C(=O)/C(=C/N(C)C)NC2=S)cc1	-4	1	-8	7.3*	8	0	5.8*
O=C(O)CCC(=O)N1c2ccccc2NC2=C(C(=O)CC(c3ccc(F)cc3)C2)C1c1ccc([N+](=O)[O-])o1 (centres undefined)	-4	-4	-7	7.0*	-5	-2	4.6*
N#C/C(=C\C=C\c1ccccc1)C(=O)N1CCCC1	-3	-2	8	4.8*	2	-3	4.8*
COC(=O)c1[nH]c2cc(OC)c(OC)cc2c1NC(=O)Oc1ccccc1	-4	12	18	5.0*	9	9	1

Screens (PubChem BioAssay)
